Screening results (PubChem BioAssay)
An excerpt weighted towards active compounds, which were near 1.3% of everything screened.
MEX-5 binding – C. elegans MEX-5 TCR-2 RNA binding activity. AID 1832. Q9XUB2. activity score (negative = inhibition of binding), % at 10 µM. 300,000 tested, 0.38% active. MEX-5/FITC-TCR2 RNA binding, fluorescence polarization; stronger effect = lower value;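 active = inhibition past about -25% in most replicates, and total fluorescence under double the plate's negative control median, limit read from the data; inconclusive = replicates evenly split on the limit, or fluorescence at least double controls; inactive = too little inhibition in most replicates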
Target sequence (Q9XUB2 whole entry, looked up): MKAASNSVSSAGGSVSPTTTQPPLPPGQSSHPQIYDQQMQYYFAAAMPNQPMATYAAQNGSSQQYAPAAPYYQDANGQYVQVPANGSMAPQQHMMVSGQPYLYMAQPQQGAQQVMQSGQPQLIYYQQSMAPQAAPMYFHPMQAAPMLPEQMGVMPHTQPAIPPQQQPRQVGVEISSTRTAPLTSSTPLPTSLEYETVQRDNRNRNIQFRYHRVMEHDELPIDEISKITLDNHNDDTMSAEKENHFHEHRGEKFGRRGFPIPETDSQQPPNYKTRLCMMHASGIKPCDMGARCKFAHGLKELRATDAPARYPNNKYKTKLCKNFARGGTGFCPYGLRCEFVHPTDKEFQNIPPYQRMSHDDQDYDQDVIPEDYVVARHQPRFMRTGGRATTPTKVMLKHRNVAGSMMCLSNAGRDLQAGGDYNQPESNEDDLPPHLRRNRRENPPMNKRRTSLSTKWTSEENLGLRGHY
T cell modulator – T cell immune modulators affecting CD8 T cell-vesicle binding; 2C CD8+ T cell-vesicle binding, flow cytometry; stronger effect = lower value; response (vesicle binding), % at 7 µM; 330,000 tested, 0.068% active;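 active = response, share of CD8 T cells binding vesicles, and their 90th percentile fluorescence all below set limits, cut at about 80% in these data, passing the limit was not always enough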;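 also: values below 100% mean blocked vesicle binding to the CD8+ T cells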
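Also added: QL9-peptide-loaded Drosophila micro-vesicles bearing Ld, ICAM-1 and B7-1; Test system: purified 2C TCR transgenic mouse naive CD8+ T cells; Measured by: cytometric PE anti-B7-1 and Alexa647 anti-CD8 signals after 1% paraformaldehyde fixation; Timing: binding step 1.5 h, 37 °C, antibody labelling 20 min, ice.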
Keap1 Nrf2 FP – inhibitors of human Keap1-Nrf2 protein-protein interaction; Keap1 Kelch-Nrf2 peptide fluorescence polarization, 1536-well; Q14145; 340,000 tested, 0.15% active; inhibition, % at 9.4 µM; in the data active = inhibition above about 12%; inconclusive = no clear call, values can overlap the other calls; inactive = below about 7.3%;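 also: human Keap1 Kelch domain with fluorescein labeled Nrf2 9mer peptide probe; higher means more block of Keap1 binding to Nrf2 peptide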
LANA DNA inh – blocks KSHV LANA C-terminal domain binding to DNA; MBP-C-LANA/FAM-LBS DNA binding, fluorescence polarization; inhibition, % at 9 µM; 340,000 tested, 0.078% active; AID 504423;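 active = highest replicate inhibition at or above 60% at 9 µM, even if other replicates fall short; inactive = all replicates below 60% inhibition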
EBV gp42 inh – inhibitors of Epstein-Barr virus glycoprotein 42; Q1HVG2; Fluorescence polarization binding assay, mP read-out; inhibition, % (tested at 21.74 µM); 220,000 tested, 0.42% active; AID 1085; in the data active = inhibition above about 50%
Target sequence (Q1HVG2 whole entry, looked up): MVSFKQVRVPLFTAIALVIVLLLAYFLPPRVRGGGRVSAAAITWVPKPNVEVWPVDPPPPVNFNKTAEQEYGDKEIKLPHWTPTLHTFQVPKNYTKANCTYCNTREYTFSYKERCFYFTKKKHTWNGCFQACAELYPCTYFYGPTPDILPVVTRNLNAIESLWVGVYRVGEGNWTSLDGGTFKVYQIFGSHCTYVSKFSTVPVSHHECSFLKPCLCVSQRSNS
GRK2 inh – human GRK2 inhibition via aptamer displacement; 330,000 tested, 0.59% active; inhibition of aptamer binding, % at 10 µM; P25098; bead flow cytometry, FAM-aptamer displacement from GRK2;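 active = inhibition of aptamer binding above 40%, roughly 3 SD of noise, on plates passing a quality check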;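 also: median bead fluorescence of bound FAM aptamer so fluorescent compounds give negative values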
GRK2 inh confirm – human GRK2 inhibition confirmation, cherry pick 1; shares compounds with GRK2 inh; bead-bound GRK2, FAM-aptamer displacement, flow cytometry; aptamer displacement, % at 10 µM; 2,000 tested, 4% active; AID 504451;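 active = aptamer displacement above 40%, near three times the noise of non-fluorescent compounds, on plates passing quality checks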;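 also: negative values mostly reflect intrinsic compound fluorescence rather than true enhancement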
Aptamer quench SP – counter-screen for GRK2 aptamer inhibitors: fluorescent aptamer quenchers; shares compounds with GRK2 inh; Carboxyfluorescein RNA aptamer on beads, flow cytometry quenching; stronger effect = lower value; 2,000 tested, under 10 active; fluorescence response (% of DMSO), % at 10 µM;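 active = compounds that quench the bead-bound fluorescent RNA probe, cutting fluorescence to under half of the solvent control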;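 also: counterscreen run without GRK2 so only probe quenching by compound is measured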
Each line names hits and unclear results; the compound was inactive in the other large screens (follow-up assays come after a bar, where shown).

COc1cccc(NC(=O)c2cccnn2)c1	GRK2 inh 41.0 (no result: EBV gp42 inh) | GRK2 inh confirm inactive | Aptamer quench SP inactive
Cc1ccc(CNC(=O)CCC2CCCN(C(=O)c3ccc4c(c3)OCO4)C2)o1 (stereo unspecified)	GRK2 inh 45.0 | GRK2 inh confirm inactive | Aptamer quench SP inactive
COc1ccc(N(CC(=O)NC2CCCC2)S(=O)(=O)c2c(C)[nH]c(=O)[nH]c2=O)cc1	none | GRK2 inh confirm inactive | Aptamer quench SP inactive
Cn1c(Oc2ccccc2)c(C=O)c2ccccc21	GRK2 inh 53.0 | GRK2 inh confirm inactive | Aptamer quench SP inactive
Cc1c(NC(=O)OC(C)C)sc(=S)n1C	none | GRK2 inh confirm inactive | Aptamer quench SP inactive
CC1Cc2ccccc2N1C(=O)C12CCC(C)(C(=O)C1)C2(C)C (stereo unspecified)	none
N#Cc1c(N)n(-c2cccc(C(=O)O)c2)c2nc3ccccc3nc12	none
Cc1ccc(Oc2nc3ccccn3c(=O)c2/C=C(\C#N)C(=O)NC2CCS(=O)(=O)C2)cc1 (stereo unspecified)	GRK2 inh 75.0 | GRK2 inh confirm inactive | Aptamer quench SP inactive
CCOc1ccc(NC(=O)CN(C)C(=O)c2ccc(COc3ccccc3)o2)cc1OCC	none (no result: EBV gp42 inh)
O=S(=O)(NCC1CCCO1)c1ccc(Br)s1 (stereo unspecified)	none
CC(C(=O)OCC(=O)Nc1ccc2c(c1)OCO2)N1C(=O)c2ccccc2C1=O (stereo unspecified)	none
CCc1ccccc1NNC(=O)c1snnc1C	T cell modulator 52.4
Cc1ccc(SCc2c(C(=O)N/N=C/c3ccc4c(c3)OCO4)nnn2-c2nonc2N)cc1	GRK2 inh 51.0 (no result: EBV gp42 inh) | GRK2 inh confirm inactive | Aptamer quench SP inactive
N[C@H]1CONC1=O	none (no result: Keap1 Nrf2 FP, LANA DNA inh, EBV gp42 inh) | GRK2 inh confirm inactive | Aptamer quench SP inactive
COc1cccc(-c2nc(N3CCC(C)CC3)c3ccccc3n2)c1O	GRK2 inh 91.0 | GRK2 inh confirm inactive | Aptamer quench SP inactive
Cc1noc(C)c1C(=O)OCC(=O)NCCC1=CCCCC1	none
COc1ccc(C(=S)Nc2ccc(C)cc2)cc1	GRK2 inh 100 | GRK2 inh confirm inactive | Aptamer quench SP inactive
CCN1/C(=C/c2ccc3cc(C)ccc3[n+]2CC)Sc2cc(C)ccc21	none (no result: MEX-5 binding, T cell modulator, GRK2 inh)
CCOC(=O)NNC1CC(=O)N(c2ccccc2)C1=O (stereo unspecified)	none
COc1cc2c(cc1NC(=O)c1cccc([N+](=O)[O-])c1)oc1ccccc12	GRK2 inh 92.0 | GRK2 inh confirm inactive | Aptamer quench SP inactive
CCN(CC)S(=O)(=O)c1ccc(OC)c(NC(=S)Nc2cccc(C)c2)c1	none (no result: Keap1 Nrf2 FP, LANA DNA inh)
O=C1CCCC(O)=C1N=Nc1cccc(C(=O)O)c1	GRK2 inh 83.0 | GRK2 inh confirm inactive | Aptamer quench SP inactive
CC1CC(C)CN(Cc2nc(N)nc(Nc3ccc4ccccc4c3)n2)C1 (stereo unspecified)	none
C=CCn1cccc(C(=O)Nc2ccc(SC)cc2)c1=O	none (no result: EBV gp42 inh)
Cc1ccc(NC(=O)CN(C)C(=O)c2cccc(S(=O)(=O)NCc3ccccc3)c2)cc1	GRK2 inh 91.0 (no result: EBV gp42 inh) | GRK2 inh confirm inactive | Aptamer quench SP inactive
O=c1sc2ccccc2n1Cc1ccccc1	GRK2 inh 85.0 | GRK2 inh confirm inactive | Aptamer quench SP inactive
Cc1cc(Cl)ccc1OCCCC(=O)N1CCN(C(=O)c2ccco2)CC1	GRK2 inh 78 | GRK2 inh confirm inactive | Aptamer quench SP inactive
Cc1noc(C)c1COc1ccccc1C(=O)NC(C)CCc1ccccc1 (stereo unspecified)	none (no result: MEX-5 binding, T cell modulator, EBV gp42 inh, GRK2 inh)
Cc1ccc(CN2CCN(Cc3cnc(N4CCOCC4)s3)CC2CCO)o1 (stereo unspecified)	GRK2 inh 72.0 | GRK2 inh confirm inactive | Aptamer quench SP inactive
O=C(C1CCCCCC1)N1CC[C@@H](N2CCC(O)CC2)[C@H](O)C1	none (no result: EBV gp42 inh) | GRK2 inh confirm inactive | Aptamer quench SP inactive
CCN(CC)c1ccc(/C=C(\C#N)c2ccccn2)cc1	none
CCOCc1cc(CN2CCC(n3nccc3NC(=O)C3CC3)CC2)ccc1OC	none (no result: T cell modulator, EBV gp42 inh, GRK2 inh)
Cc1ccc(C(=O)Nc2cccc(C(F)(F)F)c2)cc1NC(=O)c1nccn1C	none
CN(Cc1nc2ccccc2[nH]1)C(=O)C1CCC(=O)N(CCc2cccc(F)c2)C1 (stereo unspecified)	none (no result: EBV gp42 inh) | GRK2 inh confirm inactive | Aptamer quench SP inactive
Cc1cc(C)c(C)c(S(=O)(=O)N2CCN(C(=O)c3cc(S(=O)(=O)N4CCOCC4)ccc3F)CC2)c1C	none (no result: MEX-5 binding, EBV gp42 inh) | GRK2 inh confirm inactive | Aptamer quench SP inactive
CCOc1ccccc1NC(=O)CSc1n[nH]c(N)n1	none (no result: EBV gp42 inh)
O=C(CSc1nc2ccc([N+](=O)[O-])cc2s1)NCC1CCCO1 (stereo unspecified)	GRK2 inh 90.0 (no result: EBV gp42 inh) | GRK2 inh confirm inactive | Aptamer quench SP inactive
COc1cccc(C(=O)NC2CCN(CC(=O)Nc3nccs3)CC2)c1	none
O=C(NCCN1C(=O)S/C(=C\c2ccccc2F)C1=O)C1CCN(S(=O)(=O)c2cccs2)CC1	none
Cn1cc(C(=O)c2ccc(Cl)cc2Cl)cc1C(=O)N/N=C(\N)COc1ccccc1	GRK2 inh 58.0 | GRK2 inh confirm inactive | Aptamer quench SP inactive
O=C(NCc1ccco1)C(c1ccccc1F)N(Cc1cccnc1)C(=O)Cn1nnc2ccccc21 (stereo unspecified)	none
Cc1cccc(Oc2c(C=O)c3ccccc3n2C)c1	none
CC(C)(C)NC(=O)c1ccc(C(=O)NC(C)(C)C)cc1	none (no result: T cell modulator, Keap1 Nrf2 FP, LANA DNA inh, GRK2 inh)
CC1(C)C2CC=C(/C=N/NC(=O)c3ccc(O)cc3)C1C2 (stereo unspecified)	GRK2 inh 74 | GRK2 inh confirm inactive | Aptamer quench SP inactive
CCOc1ccc(C(C)NC(=O)Cc2ccccc2F)cc1OCC (stereo unspecified)	GRK2 inh 68.0 | GRK2 inh confirm inactive | Aptamer quench SP inactive
COc1ccc2[nH]c3c(=O)n(/N=C/c4ccc(OC)c(CN5CCCC5)c4)c(C)nc3c2c1	GRK2 inh 59.0 | GRK2 inh confirm inactive | Aptamer quench SP inactive
Nc1c(C(=O)CSc2nncn2-c2ccccc2)c(=O)[nH]c(=O)n1C1CC1	GRK2 inh 61.0 (no result: MEX-5 binding, EBV gp42 inh) | GRK2 inh confirm inactive | Aptamer quench SP inactive
Cc1[nH]c(=O)[nH]c(=O)c1S(=O)(=O)Nc1ccc(F)c(Cl)c1	GRK2 inh 47.0 (no result: EBV gp42 inh) | GRK2 inh confirm inactive | Aptamer quench SP inactive
O=C(C1COc2ccccc2O1)N1CCN(c2ccc([N+](=O)[O-])cc2)CC1 (stereo unspecified)	GRK2 inh 98 (no result: MEX-5 binding, EBV gp42 inh) | GRK2 inh confirm inactive | Aptamer quench SP inactive
NC(=O)C[C@H](N)c1cn([C@@H](CC(N)=O)C(=O)N2CCNCC2)nn1	GRK2 inh 49 (no result: MEX-5 binding, EBV gp42 inh) | GRK2 inh confirm inactive | Aptamer quench SP inactive
CN(Cc1ccccc1)S(=O)(=O)c1ccc2[nH]cc(C(=O)NCC3CCCO3)c(=O)c2c1 (stereo unspecified)	GRK2 inh 45.0 (no result: MEX-5 binding) | GRK2 inh confirm inactive | Aptamer quench SP inactive
COc1cc(C2N(c3ccccn3)C(=O)C3CCCN32)cc(OC)c1OC (stereo unspecified)	GRK2 inh 59 | GRK2 inh confirm inactive | Aptamer quench SP inactive
